Scp-1 inhibitor – blocks human Scp-1 phosphatase activity. Q9GZU7. 0.88% of 340,000 active. AID 493091. Recombinant Scp1, phosphopeptide, malachite green phosphate absorbance. inhibition, % at 20 µM;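 active = inhibition above about 50% at 20 µM, limit read from the data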;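 note: plate controls were DMSO wells with enzyme for no effect and wells lacking enzyme for full effect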
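Test system: SCP-1 catalytic domain; Buffer or medium: Acidic Tris acetate buffer with magnesium and detergent; Also added: Phosphorylated 17-residue peptide substrate; Compound: single 20 µM dose, 1% DMSO; Schedule: enzyme reaction 45 min at room temperature, colour 5 min, stabilisation 30 min; Signal: Phosphate-binding colour reagent, absorbance read at 630 nm.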
STEP inh – STEP (human) phosphatase inhibition. P54829. recombinant STEP, OMFP fluorogenic substrate, fluorescence. inhibition, % at 20 µM. 0.25% of 360,000 active. AID 588621;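 active = inhibition at 20 µM, scaled per plate between control wells, above about 37%, limit read from the data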;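 note: 0% = DMSO with enzyme and substrate and 100% = substrate only without enzyme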
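medium = Bis-Tris buffer pH 6.0, 2.5 mM DTT, 0.005% Tween 20 | test system = STEP (striatal-enriched tyrosine phosphatase) enzyme, cell-free | measure = normalized % inhibition | compound dosing = 20 µM, 1% DMSO | also added = 25 µM OMFP | schedule = reaction 20 min, ambient temperature | measured by = fluorescence read at 480 nm ex / 540 nm em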
SUMO1 PPI mod – alters human SUMO1 binding to SIM partners | P63165 | SUMO1 binding to a labelled peptide, TR-FRET, 1 h | inhibition, % at 20 µM | 0.33% of 360,000 active | AID 602429; in the data active = inhibition above about 37%
DNMT1 block – DNMT1 (human) enzyme inhibition | P26358 | DNMT1 molecular beacon, Hinp1I cleavage, fluorescence | inhibition (reported as % activation of signal), % at 10 µM | 0.83% of 360,000 active; in the data active = inhibition above about 50%
Target sequence (P26358 504-1616 limits assumed): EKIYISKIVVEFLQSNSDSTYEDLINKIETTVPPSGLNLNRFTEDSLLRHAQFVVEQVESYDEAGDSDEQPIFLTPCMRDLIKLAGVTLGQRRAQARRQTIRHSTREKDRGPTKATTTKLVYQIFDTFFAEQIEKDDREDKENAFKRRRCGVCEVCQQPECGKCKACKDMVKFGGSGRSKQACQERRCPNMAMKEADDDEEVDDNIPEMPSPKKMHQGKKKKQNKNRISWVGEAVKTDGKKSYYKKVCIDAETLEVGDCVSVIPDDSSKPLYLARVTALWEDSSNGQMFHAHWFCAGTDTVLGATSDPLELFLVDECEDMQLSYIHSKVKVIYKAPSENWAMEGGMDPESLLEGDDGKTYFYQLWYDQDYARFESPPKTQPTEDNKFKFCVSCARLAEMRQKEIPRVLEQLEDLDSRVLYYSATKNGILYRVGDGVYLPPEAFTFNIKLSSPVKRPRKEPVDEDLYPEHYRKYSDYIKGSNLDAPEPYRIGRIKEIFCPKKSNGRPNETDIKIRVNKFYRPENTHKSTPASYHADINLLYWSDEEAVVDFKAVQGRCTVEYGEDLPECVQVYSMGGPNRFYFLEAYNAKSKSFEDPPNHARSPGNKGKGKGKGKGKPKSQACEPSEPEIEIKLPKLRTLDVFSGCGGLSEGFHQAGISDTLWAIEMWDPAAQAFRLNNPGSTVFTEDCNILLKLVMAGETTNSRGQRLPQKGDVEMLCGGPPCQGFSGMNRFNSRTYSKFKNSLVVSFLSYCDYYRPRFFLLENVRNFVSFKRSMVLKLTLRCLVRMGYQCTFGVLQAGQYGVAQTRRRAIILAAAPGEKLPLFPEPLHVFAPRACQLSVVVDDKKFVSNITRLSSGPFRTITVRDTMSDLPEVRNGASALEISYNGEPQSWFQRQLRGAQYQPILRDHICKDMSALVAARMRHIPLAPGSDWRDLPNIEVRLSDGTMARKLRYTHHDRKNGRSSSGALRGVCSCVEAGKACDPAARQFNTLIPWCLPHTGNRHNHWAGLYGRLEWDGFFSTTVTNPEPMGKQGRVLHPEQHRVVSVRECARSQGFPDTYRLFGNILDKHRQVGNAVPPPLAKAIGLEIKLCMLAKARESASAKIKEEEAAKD
LMPTP inh – LMPTP (human) inhibition; recombinant LMPTP-A, OMFP fluorogenic substrate, fluorescence intensity; AID 651560; 0.22% of 360,000 active; inhibition, % at 20 µM; P24666;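 active = compounds that cut the enzyme signal by at least half of the control window in the single-dose screen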;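 note: plate controls were DMSO wells with enzyme plus substrate for no effect and substrate without enzyme for full effect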
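test system = LMPTP-A | amount = 0.625 nM LMPTP-A final | reagent = fluorogenic phosphatase substrate OMFP at 400 µM final | incubation = 50 min at room temperature | benchmarks = no-enzyme low control, uninhibited high control | medium = Bis-Tris pH 6.0, DTT, detergent | signal = fluorescence intensity of OMFP turnover product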
Scp-1 conf – Scp-1 (human) inhibition, single-dose confirmed. shares compounds with Scp-1 inhibitor. recombinant SCP-1 catalytic domain, phosphate release, malachite green absorbance. inhibition, % at 20 µM. 61% of 2,500 active. AID 540281;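 note: plate controls were DMSO with enzyme for no effect and buffer wells lacking enzyme for full effect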
MG interference – counter-screen for Scp-1 inhibitors: colorimetric interference | shares compounds with Scp-1 inhibitor | Colorimetric interference counterscreen, malachite green absorbance 630 nm | apparent inhibition (interference), % at 20 µM | 2,500 tested, under 10 active | AID 540313;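 note: compounds added after enzyme reaction finished so only phosphate colour detection is probed; plate controls were DMSO wells with completed Scp-1 reaction for no effect and substrate wells lacking enzyme for full effect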
Scp-1 Tm shift – binds human Scp-1, shifting its melting temperature | shares compounds with Scp-1 inhibitor | Recombinant SCP1, Sypro Orange thermal shift Tm | thermal shift relative to vanadate control, % at 40 µM | 25% of 1,500 active;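 active = substances whose mean melting-temperature shift, as a percentage of the reference inhibitor's shift, reaches about 5.3%, limit read from the data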;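 note: 0% = Tm of DMSO wells and 100% = Tm with sodium orthovanadate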
DNMT1 inh conf – confirmation of human DNMT1 inhibitors. shares compounds with DNMT1 block. DNMT1 molecular beacon HinP1I cleavage, fluorescence. inhibition, % at 10 µM. 8% of 2,300 active. AID 602385;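 active = average inhibition of at least 30% in the single-concentration confirmation test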
DNMT1 interf – shows spectral interference in the DNMT1 beacon assay; shares compounds with DNMT1 block; DNMT1 molecular beacon spectral interference counterscreen, fluorescence 485/520; activation (fluorescence interference), % at 10 µM; 1% of 2,300 active;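 active = activation of at least 30% at 10 µM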;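 note: DNMT1 catalytic domain with a HinP1I cleavage step and a FAM/dabcyl DNA beacon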
Numbers without * were called inactive; . = no result shown. Most compounds without a hit are left out; they make up all but 1.7% or so of the library.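 Rule for the calls, unless noted: active = inhibition of at least 30% at 20 µM; inactive = the rest.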

SMILES	Scp-1 inhibitor	STEP inh	SUMO1 PPI mod	DNMT1 block	LMPTP inh	Scp-1 conf	MG interference	Scp-1 Tm shift	DNMT1 inh conf	DNMT1 interf
O=C(COC(=O)/C=C/c1ccco1)NCc1ccco1	72.4*	12.0	-3.1	51.7*	8.3	81.6*	5.0	0.9	2.0	3.6
Cc1ccc(-c2cc(C(=O)N(C)CC(=O)Nc3ccccc3Br)c3ccccc3n2)o1	-5.7	0.4	-4.9	-4.5	-0.8	.	.	.	.	.
O=C(NC1=NCCS1)C1CCN(S(=O)(=O)c2cc([N+](=O)[O-])ccc2Cl)CC1	90.7*	1.8	-20.8	75.9*	18.1	77.0*	-5.4	11.4*	2.0	-1.6
C[C@@H]1CN([C@@H](C)CO)S(=O)(=O)c2ccc(Br)cc2O[C@H]1CN(C)C(=O)C1CCOCC1	.	1.0	0.1	3.1	-0.2	.	.	.	.	.
O=C(NC(=O)N1CCCCCC1)c1ccccc1	2.5	-4.1	4.3	0.3	-1.5	.	.	.	.	.
COc1ccccc1NCCC(=O)OCC(=O)NCc1ccco1	74.9*	4.5	4.8	51.2*	22.1	63.9*	-8.7	-1.2	16.9	-1.9
O=C(CSc1nc2cc(Cl)ccc2s1)NC(=O)NCc1ccco1	79.5*	2.3	0.6	53.8*	4.2	53.2*	-7.9	3.3	6.5	2.8
CC(=O)c1ccc(NC(=O)c2ccc(CNc3c(N4CCCC4)c(=O)c3=O)cc2)cc1	-7.4	1.5	-0.5	1.2	0.3	.	.	.	.	.
Cc1oc(-c2ccc(F)cc2)cc1-c1nn2c(-c3ccoc3C)nnc2s1	75.3*	5.3	41.2*	106.1*	19.2	40.9*	-21.1	1.0	6.6	-2.1
C=CCn1c(SC(F)F)nc2scc(-c3ccco3)c2c1=O	-5.2	5.6	0.9	3.3	3.7	.	.	.	.	.
COc1ccc(NC(=O)/C(C#N)=C/c2ccc(Br)o2)cc1	76.7*	6.3	1.3	99.1*	22.7	55.6*	-14.0	5.5*	1.3	1.4
O=C(Nc1ccccc1C(F)(F)F)NC1(C(=O)N2CCOCC2)CCCCC1	74.8*	28.1	42.1*	94.6*	60.7*	55.3*	-22.5	12.1*	9.1	-4.2
O=C1NC(=Nc2ccc(Cl)cc2)/C(=C/c2ccco2)S1	93.1*	60.6*	10.5	77.4*	38.2	80.2*	-8.2	7.8*	11.3	2.3
O=C(NCCOc1ccccc1)C1=CC=CN2CCS(=O)(=O)N=C12	0.0	0.8	-1.5	-1.4	0.4	.	.	.	.	.
CCC(C)(C)n1nnnc1C(c1ccc2ncccc2c1)N1CCN(Cc2ccc3c(c2)OCO3)CC1 (configuration not stated)	12.8	-0.9	0.1	5.6	0.1	.	.	.	.	.
CCCCN(C(=O)Cn1ncc(Cl)c(Cl)c1=O)c1c(N)n(CC(C)C)c(=O)[nH]c1=O	81.7*	2.1	0.9	61.5*	26.0	76.1*	-4.0	6.2*	20.3	3.5
O=C(COC(=O)c1cc(-c2cccs2)nc2ccccc12)NCc1ccco1	55.9*	-1.9	5.3	51.0*	5.1	56.0*	-10.9	7.0*	16.6	3.5
Cc1cccc2sc(NC(=O)C3CCN(S(=O)(=O)c4cc([N+](=O)[O-])ccc4Cl)CC3)nc12	79.6*	12.1	4.3	56.9*	5.1	53.8*	-18.6	11.7*	0.7	-0.8
COc1ccc(S(=O)(=O)N2Cc3ccccc3CC2C(=O)O)cc1 (configuration not stated)	74.6*	3.9	19.0	60.4*	0.4	64.5*	-15.1	0.5	0.5	-1.5
Cc1cc(C(=O)CCC(=O)Nc2ccc(C(N)=O)cc2)c(C)s1	.	2.8	0.4	2.7	0.7	.	.	.	.	.
NS(=O)(=O)c1ccc(CNS(=O)(=O)c2cc(C(=O)O)ccc2Cl)cc1	48.0	5.9	4.1	22.9	0.6	.	.	.	.	.
CCC1(C2=CCCCC2)C(=O)NC(=O)N=C1N (configuration not stated)	-9.5	0.0	-1.1	-0.8	-1.0	.	.	.	.	.
CCOC(=O)CN1C(=O)S/C(=C\c2ccc(-c3ccc(C(=O)O)c(Cl)c3)o2)C1=O	90.0*	90.5*	14.3	64.8*	11.7	58.5*	-15.3	11.9*	2.9	0.2
O=C(N/N=C/c1ccco1)C1CC1c1ccccc1 (configuration not stated)	60.2*	3.5	0.5	92.1*	6.4	47.8*	-14.5	-14.1	20.6	4.2
Cc1ccc(S(=O)(=O)N(Cc2ccccc2)Cc2ccco2)cc1	-9.4	2.6	-0.6	-4.5	2.9	.	.	.	.	.
SMILES	Scp-1 inhibitor	STEP inh	SUMO1 PPI mod	DNMT1 block	LMPTP inh	Scp-1 conf	MG interference	Scp-1 Tm shift	DNMT1 inh conf	DNMT1 interf
COCCn1c(C)cc(C(=O)COC(=O)c2cc3c(s2)CCC3)c1C	51.6*	-1.5	6.0	104.9*	7.9	70.4*	-9.8	-21.5	4.8	4.0
Cc1cc(/C=C\c2nc(O)c([N+](=O)[O-])c(=O)[nH]2)c(C)n1-c1ccccc1	67.8*	9.1	18.3	74.4*	13.5	70.9*	-6.8	3.9	7.1	3.8
CC1CCN(S(=O)(=O)c2nnc(NC(=O)COc3ccccc3)s2)CC1	-4.3	-1.2	-2.4	3.8	-1.8	.	.	.	.	.
O=C(COC(=O)Cc1ccc(Cl)c(Cl)c1)NCc1ccco1	-0.8	2.5	1.7	-1.3	1.8	.	.	.	.	.
Cn1c(CC(=O)NNC(=O)c2ccc(Cl)nc2)nc2ccccc21	-6.8	4.8	3.6	5.2	-1.2	.	.	.	.	.
O=C(CCS(=O)(=O)c1ccc(Br)cc1)NCc1ccco1	74.7*	34.6	26.4	57.2*	2.2	66.6*	-15.1	-4.3	5.0	5.8
Cc1ccc(S(=O)(=O)N(CC(=O)O)Cc2ccco2)cc1	92.6*	5.2	6.0	76.2*	9.4	60.7*	-20.2	-0.3	6.7	-1.1
C#CCOCCOCCOCCNc1nc(N2CCOCC2)nc(N2CCN(C(=O)CCCCCCCCCCNC(=O)[C@H]([C@@H](C)CC)n3cc(CCCCN=C(N)N)nn3)CC2)n1	12.4	0.6	-40.2	8.7	1.5	.	.	.	.	.
CCCC(C(=O)NCCC(C)C)N(Cc1ccccc1Cl)C(=O)c1snc(C(N)=O)c1N (configuration not stated)	-6.2	-1.2	-1.8	2.4	2.2	.	.	.	.	.
Cc1ccccc1NC(=O)Cn1c(O)c(N=NC(=O)c2ccccc2O)c2ccccc21	93.6*	48.4*	-1.7	90.8*	45.8	76.7*	-12.9	-3.4	15.1	-5.9
CCOc1ncccc1C(=O)Nc1ccc(S(=O)(=O)Nc2cc(C)nc(C)n2)cc1	-7.2	-3.7	9.9	2.4	-1.4	.	.	.	.	.

Bioassay records deposited in PubChem by Sanford-Burnham Center for Chemical Genomics.
